# Test results reported in ChEMBL document CHEMBL1144182, “Antimicrobial and cytotoxic arylazoenamines. Part III: antiviral activity of selected classes of arylazoenamines” (Bioorg Med Chem, 2008).
# Activity calls are given as the source filed them. No rule for the calls is given here.
# Experiments:
# [1] = test system: Human immunodeficiency virus 1; assay: Antiviral activity against HIV1 infected in MT4 cells assessed as virus-induced cytopathogenicity after 4 days; assay type: functional, organism-based
# [2] = Cytotoxicity against mock-infected human MT4 cells assessed as reduction in cell viability after 96 hrs by MTT assay; assay type: cell-based
# How it was run: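 Exponentially growing MT-4 cells seeded at 1 × 10^5 cells/mL in RPMI-1640 with 10% FCS, penicillin and streptomycin, with or without serial compound dilutions. Incubated at 37 °C, 5% CO2; viability read by MTT after 96 h. CC50 is the concentration reducing mock-infected cell viability by 50%.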
# [3] = test system: Yellow fever virus; assay: Antiviral activity against YFV infected in BHK21 cells assessed as protection against virus-induced cytopathogenicity after 4 days by MTT assay; assay type: functional, organism-based; settings: BHK-21, 96 h
# How it was run: (§1)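 MDBK (BVDV) or BHK-21 (YFV) cells were seeded at 3 × 10^4 or 5 × 10^4 cells/well respectively and grown overnight to confluent monolayers at 37 °C in 5% CO2. Monolayers were infected at m.o.i. 0.01 in serum-free medium. After 1 h, MEM Earle's with 1% FCS was added, with or without serial compound dilutions. After 3–4 days at 37 °C, viability was read by MTT. EC50 was taken as 50% protection from virus-induced cytopathogenicity.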
# [4] = Cytotoxicity against mock-infected MDBK cells assessed as reduction in cell viability after 96 hrs by MTT assay; assay type: cell-based, Bos taurus; settings: cattle
# How it was run: (§2)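 Cytotoxicity run in parallel with the antiviral assays. MDBK seeded at 6 × 10^5 and BHK at 1 × 10^6 cells/mL in maintenance medium with or without serial compound dilutions. Incubated 48–96 h at 37 °C, 5% CO2, then viability read by MTT. CC50 is the concentration reducing mock-infected cell viability by 50%.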
# [5] = test system: Bovine viral diarrhea virus 1; assay: Antiviral activity against BVDV infected in MDBK cells assessed as protection against virus-induced cytopathogenicity after 4 days by MTT assay; assay type: functional, organism-based; settings: Bovine viral diarrhea virus isolates and strains, 96 h; how it was run: as §1
# [6] = Cytotoxicity against mock-infected BHK cells assessed as reduction in cell viability after 96 hrs by MTT assay; assay type: cell-based, Mesocricetus auratus; settings: hamster; how it was run: as §2
# [7] = test system: Vaccinia virus; assay: Antiviral activity against VV infected in Vero76 cells assessed as reduction in virus plaque formation after 4 days by MTT assay; assay type: functional, organism-based; settings: Orthopoxvirus vaccinia; Vero 76
# [8] = test system: Respiratory syncytial virus; assay: Antiviral activity against RSV infected in Vero76 cells assessed as reduction in virus plaque formation after 4 days by MTT assay; assay type: functional, organism-based; settings: human respiratory syncytial virus, Vero 76, 96 h
# [9] = Cytotoxicity against mock-infected african green monkey Vero76 cells assessed as reduction in cell viability after 96 hrs by MTT assay; assay type: cell-based, Vero; settings: chlorocebus sabaeus
# [10] = test system: Poliovirus 1; assay: Antiviral activity against Sb1 virus infected in Vero76 cells assessed as reduction in virus plaque formation after 4 days by MTT assay; assay type: functional, organism-based; settings: Enterovirus C, Sabin, Vero 76, 96 h
# [11] = test system: Vesicular stomatitis virus; assay: Antiviral activity against VSV infected in Vero76 cells assessed as reduction in virus plaque formation after 4 days by MTT assay; assay type: functional, organism-based; settings: Vero 76
# [12] = test system: Coxsackievirus B2; assay: Antiviral activity against CVB2 infected in Vero76 cells assessed as reduction in virus plaque formation after 4 days by MTT assay; assay type: functional, organism-based; settings: Enterovirus B, Vero 76, 96 h
# [13] = test system: Mammalian orthoreovirus 1; assay: Antiviral activity against Reo virus 1 infected in BHK21 cells assessed as protection against virus-induced cytopathogenicity after 4 days by MTT assay; assay type: functional, organism-based; settings: Mammalian orthoreovirus 1, BHK-21, 96 h
# [14] = test system: Human alphaherpesvirus 1; assay: Antiviral activity against HSV1 infected in Vero76 cells assessed as reduction in virus plaque formation after 4 days by MTT assay; assay type: functional, organism-based; settings: Human alphaherpesvirus 1, Vero 76, 96 h
Compound,Activity [1],CC50 at 96 h [2] [µM],EC50 [3] [µM],CC50 at 96 h [4] [µM],EC50 [5] [µM],CC50 at 96 h [6] [µM],Activity [7],EC50 [8] [µM],CC50 at 96 h [9] [µM],EC50 [10] [µM],Activity [11],EC50 [12] [µM],EC50 [13] [µM],EC50 [14] [µM]
CN1C=C(/N=N/c2ccc(Cl)cc2)CCC1,inactive,> 100,> 100,58,> 58,> 100,inactive,20,90,8,inactive,5,32,–
CN1CCC/C1=C\N=N\c1ccc(Cl)c(Cl)c1,inactive,39,> 23,90,16,23,inactive,> 100,100,53,inactive,> 100,–,40
CN1CCC/C1=C\N=N\c1ccc(F)c(C(F)(F)F)c1,inactive,11,> 41,> 100,100,41,inactive,> 100,> 100,> 100,inactive,71,–,60
FC(F)(F)c1cc(/N=N\C2=C3CCCCN3CCC2)ccc1Br,inactive,34,80,> 100,61,> 100,inactive,> 100,100,25,inactive,42,–,25
CN1C=C(/N=N/c2ccc(F)c(C(F)(F)F)c2)CCC1,inactive,> 100,> 80,> 100,> 100,80,inactive,> 70,70,> 70,inactive,35,–,–
CN1C=C(/N=N/c2cccc(C(F)(F)F)c2)CCC1,inactive,> 100,> 100,> 100,90,> 100,inactive,> 100,> 100,> 100,inactive,> 100,–,–
C(=C\N1CCCC1)/N=N/c1ccccc1,inactive,8,> 82,63,> 63,82,inactive,30,70,> 70,inactive,4,–,–
FC(F)(F)c1cc(/N=N\C2=C3CCCN3CCC2)ccc1Cl,inactive,30,> 51,21,> 21,51,inactive,> 100,100,12,inactive,9,–,33
CN1C=C(/N=N/c2ccc(Cl)c(Cl)c2)CCC1,inactive,43,> 38,73,7,38,inactive,> 100,> 100,> 100,inactive,14,–,–
CN1C=C(/N=N/c2cccc3ccccc23)CCC1,inactive,> 100,> 100,> 100,5,> 100,inactive,> 100,≥ 100,> 100,inactive,76,–,–
Clc1ccc(/N=N\C2=C3CCCCN3CCC2)cc1Cl,inactive,35,> 54,30,> 30,54,inactive,> 100,> 100,> 100,inactive,38,–,–
Cc1ccc(/N=N/C=C2\CCCN2Cc2ccccc2)cc1,inactive,10,> 25,22,> 22,25,inactive,> 50,50,> 50,inactive,8,–,–
O=[N+]([O-])c1cccc(/N=N\C2=C3CCCN3CCC2)c1,inactive,> 100,> 95,68,> 68,95,inactive,> 100,> 100,60,inactive,54,–,–
CN1C=C(/N=N/c2cccc([N+](=O)[O-])c2)CCC1,inactive,> 100,> 95,> 100,0.8,95,inactive,> 100,> 100,> 100,inactive,> 100,–,–
Clc1ccc2c(/N=N/C3=C4CCCCN4CCC3)ccnc2c1,inactive,15,> 48,40,5,48,inactive,> 85,85,> 85,inactive,51,–,–
C(=C\N1CCN(c2ccccc2)CC1)/N=N/c1ccccc1,inactive,15,42,5,> 5,60,inactive,11,50,> 50,inactive,5,–,–
FC(F)(F)c1cc(/N=N/C2=CN(Cc3ccccc3)CCC2)ccc1Cl,inactive,43,22,28,≥ 28,32,inactive,> 48,48,> 48,inactive,4,–,–
C(=C\N1CCN(c2ccccn2)CC1)/N=N/c1ccccc1,inactive,19,> 75,≥ 100,> 100,75,inactive,7,22,> 22,inactive,6,–,–
FC(F)(F)c1cc(/N=N\C2=C3CCCCN3CCC2)cc(C(F)(F)F)c1,inactive,34,> 19,31,> 31,19,inactive,> 100,100,> 100,inactive,41,–,–
CN1CCC/C1=C\N=N\c1ccc(Cl)cc1,inactive,> 100,> 55,85,21,55,inactive,20,92,> 92,inactive,24,–,–
